Data taken from ChEMBL document CHEMBL5653631, “A Potent and Selective ULK1 Inhibitor Suppresses Autophagy and Sensitizes Cancer Cells to Nutrient Stress” (iScience, 2018).

Tests used:
[1] = biological target: T1, Bone morphogenetic protein receptor type-2 (Homo sapiens) (UniProt Q13873); assay: Inhibition of human recombinant BMPR2 at 40 nM related to control ULK1
T1 sequence (whole entry): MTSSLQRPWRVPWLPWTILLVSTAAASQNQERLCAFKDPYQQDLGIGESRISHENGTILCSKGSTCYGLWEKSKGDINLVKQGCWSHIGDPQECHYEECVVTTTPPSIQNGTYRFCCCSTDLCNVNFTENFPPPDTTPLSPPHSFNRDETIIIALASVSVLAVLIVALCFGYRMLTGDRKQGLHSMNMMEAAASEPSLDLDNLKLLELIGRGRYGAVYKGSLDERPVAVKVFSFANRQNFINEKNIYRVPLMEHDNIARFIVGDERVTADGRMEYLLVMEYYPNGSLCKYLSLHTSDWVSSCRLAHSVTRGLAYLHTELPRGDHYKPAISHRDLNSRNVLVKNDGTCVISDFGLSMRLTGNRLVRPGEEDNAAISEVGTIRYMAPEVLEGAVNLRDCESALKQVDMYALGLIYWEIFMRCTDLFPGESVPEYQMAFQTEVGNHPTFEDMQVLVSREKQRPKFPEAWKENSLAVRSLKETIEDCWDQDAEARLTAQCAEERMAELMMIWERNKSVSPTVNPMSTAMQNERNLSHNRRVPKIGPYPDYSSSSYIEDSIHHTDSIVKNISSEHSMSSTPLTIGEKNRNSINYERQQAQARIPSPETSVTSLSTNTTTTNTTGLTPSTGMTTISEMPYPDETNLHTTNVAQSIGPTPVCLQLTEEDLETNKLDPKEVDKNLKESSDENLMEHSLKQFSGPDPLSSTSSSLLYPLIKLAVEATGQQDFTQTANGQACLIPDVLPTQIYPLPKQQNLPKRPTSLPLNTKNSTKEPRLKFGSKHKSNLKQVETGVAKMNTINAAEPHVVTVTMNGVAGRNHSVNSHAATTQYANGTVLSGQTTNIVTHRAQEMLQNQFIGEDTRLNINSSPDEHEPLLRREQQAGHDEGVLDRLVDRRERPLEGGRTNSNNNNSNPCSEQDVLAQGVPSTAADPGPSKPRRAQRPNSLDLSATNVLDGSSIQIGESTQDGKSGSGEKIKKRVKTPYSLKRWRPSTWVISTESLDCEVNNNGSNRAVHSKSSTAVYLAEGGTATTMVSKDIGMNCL

[2] = biological target: Protein-tyrosine kinase 6 (Homo sapiens) (UniProt Q13882); assay: Inhibition of human recombinant BRK at 40 nM in presence of ATP by radiometric assay relative to control
Chain of Protein-tyrosine kinase 6 (Homo sapiens) (Q13882 whole entry, looked up): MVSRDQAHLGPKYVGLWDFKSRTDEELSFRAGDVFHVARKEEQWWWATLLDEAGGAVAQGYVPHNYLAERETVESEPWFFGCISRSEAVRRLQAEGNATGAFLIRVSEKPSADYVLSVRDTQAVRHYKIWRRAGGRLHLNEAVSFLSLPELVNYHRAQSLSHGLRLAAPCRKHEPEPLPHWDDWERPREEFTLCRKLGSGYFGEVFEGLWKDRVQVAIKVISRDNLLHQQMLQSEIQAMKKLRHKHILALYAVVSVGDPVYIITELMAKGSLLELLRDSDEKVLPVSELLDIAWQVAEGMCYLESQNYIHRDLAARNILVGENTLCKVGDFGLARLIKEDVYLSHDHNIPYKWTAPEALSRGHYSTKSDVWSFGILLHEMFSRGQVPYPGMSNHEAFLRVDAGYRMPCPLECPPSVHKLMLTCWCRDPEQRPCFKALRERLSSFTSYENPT
In short: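 Part of a radiometric in vitro activity panel of 327 recombinant human kinases. Each kinase was tested in duplicate at one inhibitor concentration. Activity remaining was expressed as a percentage of the vehicle control, and percent inhibition was taken as 100 minus that value.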

[3] = biological target: T2, Serine/threonine-protein kinase 17B (Homo sapiens) (UniProt O94768); assay: Inhibition of human recombinant DRAK2 at 40 nM related to control ULK1
T2 sequence (whole entry): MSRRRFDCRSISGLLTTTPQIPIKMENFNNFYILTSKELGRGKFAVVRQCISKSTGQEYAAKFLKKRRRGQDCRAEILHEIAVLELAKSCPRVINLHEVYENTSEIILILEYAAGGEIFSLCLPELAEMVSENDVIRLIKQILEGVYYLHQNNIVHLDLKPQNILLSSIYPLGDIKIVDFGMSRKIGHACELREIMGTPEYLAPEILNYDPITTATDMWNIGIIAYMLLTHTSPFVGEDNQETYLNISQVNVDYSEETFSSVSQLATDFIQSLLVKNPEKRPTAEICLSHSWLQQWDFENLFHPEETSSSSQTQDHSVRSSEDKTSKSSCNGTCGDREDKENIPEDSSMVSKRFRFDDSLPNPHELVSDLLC

[4] = biological target: Mitogen-activated protein kinase kinase kinase 20 (Homo sapiens) (UniProt Q9NYL2); assay: Inhibition of human recombinant ZAK at 15 nM in presence of ATP by radiometric assay relative to control
Chain of Mitogen-activated protein kinase kinase kinase 20 (Homo sapiens) (Q9NYL2 2-800 limits assumed): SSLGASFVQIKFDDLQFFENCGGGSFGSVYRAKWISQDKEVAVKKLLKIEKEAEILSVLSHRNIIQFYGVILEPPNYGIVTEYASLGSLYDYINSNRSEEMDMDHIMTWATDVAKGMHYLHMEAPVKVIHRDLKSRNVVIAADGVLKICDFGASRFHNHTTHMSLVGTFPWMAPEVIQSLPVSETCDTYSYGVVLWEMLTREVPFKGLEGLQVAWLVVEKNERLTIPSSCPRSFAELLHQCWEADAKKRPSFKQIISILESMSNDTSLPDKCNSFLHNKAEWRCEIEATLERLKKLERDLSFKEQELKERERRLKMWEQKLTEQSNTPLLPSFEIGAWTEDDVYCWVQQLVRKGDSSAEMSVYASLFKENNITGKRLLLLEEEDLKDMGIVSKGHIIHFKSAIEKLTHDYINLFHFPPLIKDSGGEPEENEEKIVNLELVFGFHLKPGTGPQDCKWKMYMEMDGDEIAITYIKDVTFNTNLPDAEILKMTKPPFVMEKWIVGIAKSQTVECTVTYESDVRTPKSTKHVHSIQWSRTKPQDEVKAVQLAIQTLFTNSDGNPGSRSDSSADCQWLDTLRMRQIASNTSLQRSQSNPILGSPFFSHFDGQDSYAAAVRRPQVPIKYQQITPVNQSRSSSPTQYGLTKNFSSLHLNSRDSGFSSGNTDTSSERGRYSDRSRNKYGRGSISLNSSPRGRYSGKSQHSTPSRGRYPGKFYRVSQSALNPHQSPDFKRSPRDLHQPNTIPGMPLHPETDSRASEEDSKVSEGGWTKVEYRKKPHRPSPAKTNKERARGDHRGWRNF

[5] = biological target: LIM domain kinase 1 (Homo sapiens) (UniProt P53667); assay: Inhibition of human recombinant LIMK1 at 15 nM related to control ULK1
Chain of LIM domain kinase 1 (Homo sapiens) (P53667 whole entry, looked up, the tested form may be a part): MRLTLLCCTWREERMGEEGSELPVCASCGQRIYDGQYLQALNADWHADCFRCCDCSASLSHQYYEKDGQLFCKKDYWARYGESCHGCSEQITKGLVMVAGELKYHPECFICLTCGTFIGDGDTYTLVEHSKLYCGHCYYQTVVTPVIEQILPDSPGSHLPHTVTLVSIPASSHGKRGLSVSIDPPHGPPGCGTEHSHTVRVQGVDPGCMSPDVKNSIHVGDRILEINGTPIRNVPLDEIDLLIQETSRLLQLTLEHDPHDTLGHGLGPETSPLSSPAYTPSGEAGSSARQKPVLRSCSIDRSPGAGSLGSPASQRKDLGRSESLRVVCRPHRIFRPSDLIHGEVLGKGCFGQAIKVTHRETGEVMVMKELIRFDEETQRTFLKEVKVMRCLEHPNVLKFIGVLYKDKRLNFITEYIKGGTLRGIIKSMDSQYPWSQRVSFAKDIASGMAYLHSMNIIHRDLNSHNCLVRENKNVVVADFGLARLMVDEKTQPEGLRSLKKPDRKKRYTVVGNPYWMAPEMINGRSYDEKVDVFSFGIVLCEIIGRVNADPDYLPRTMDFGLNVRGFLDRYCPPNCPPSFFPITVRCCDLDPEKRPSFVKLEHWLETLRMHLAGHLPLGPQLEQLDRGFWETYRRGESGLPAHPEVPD

[6] = biological target: Dual specificity mitogen-activated protein kinase kinase 2 (Homo sapiens) (UniProt P36507); assay: Inhibition of human recombinant MAP2K2 at 15 nM in presence of ATP by radiometric assay relative to control
Chain of Dual specificity mitogen-activated protein kinase kinase 2 (Homo sapiens) (P36507 whole entry): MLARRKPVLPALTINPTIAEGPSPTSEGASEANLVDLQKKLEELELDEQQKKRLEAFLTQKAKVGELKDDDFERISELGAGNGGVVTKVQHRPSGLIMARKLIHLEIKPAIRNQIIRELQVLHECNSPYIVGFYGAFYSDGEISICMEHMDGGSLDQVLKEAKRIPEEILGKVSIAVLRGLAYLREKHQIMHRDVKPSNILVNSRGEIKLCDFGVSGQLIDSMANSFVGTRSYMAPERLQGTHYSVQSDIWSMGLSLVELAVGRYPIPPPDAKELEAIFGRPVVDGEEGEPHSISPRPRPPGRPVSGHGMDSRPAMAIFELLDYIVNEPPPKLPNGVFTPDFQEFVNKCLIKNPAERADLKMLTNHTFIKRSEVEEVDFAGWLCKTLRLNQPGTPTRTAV

[7] = biological target: Myosin light chain kinase 2, skeletal/cardiac muscle (Homo sapiens) (UniProt Q9H1R3); assay: Inhibition of human recombinant skMLCK at 500 nM related to control ULK1
Chain of Myosin light chain kinase 2, skeletal/cardiac muscle (Homo sapiens) (Q9H1R3 whole entry): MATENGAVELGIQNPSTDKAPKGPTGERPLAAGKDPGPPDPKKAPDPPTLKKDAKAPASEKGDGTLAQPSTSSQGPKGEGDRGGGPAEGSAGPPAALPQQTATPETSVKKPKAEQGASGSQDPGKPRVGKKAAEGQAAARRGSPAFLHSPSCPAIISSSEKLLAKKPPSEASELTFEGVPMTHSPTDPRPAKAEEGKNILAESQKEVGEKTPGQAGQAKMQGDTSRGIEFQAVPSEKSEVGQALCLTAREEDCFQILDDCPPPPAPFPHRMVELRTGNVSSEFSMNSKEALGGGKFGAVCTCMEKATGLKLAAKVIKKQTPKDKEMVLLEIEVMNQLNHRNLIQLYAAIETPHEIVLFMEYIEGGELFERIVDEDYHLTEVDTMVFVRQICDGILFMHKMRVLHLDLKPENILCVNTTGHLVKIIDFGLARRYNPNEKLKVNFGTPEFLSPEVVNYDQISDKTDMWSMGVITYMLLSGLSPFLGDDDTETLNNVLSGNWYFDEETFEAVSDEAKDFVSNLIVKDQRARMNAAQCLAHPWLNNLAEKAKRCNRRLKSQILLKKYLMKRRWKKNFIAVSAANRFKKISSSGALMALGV

[8] = biological target: T3, Dual specificity tyrosine-phosphorylation-regulated kinase 2 (Homo sapiens) (UniProt Q92630); assay: Inhibition of human recombinant DYRK2 at 500 nM in presence of ATP by radiometric assay relative to control
T3 sequence (whole entry): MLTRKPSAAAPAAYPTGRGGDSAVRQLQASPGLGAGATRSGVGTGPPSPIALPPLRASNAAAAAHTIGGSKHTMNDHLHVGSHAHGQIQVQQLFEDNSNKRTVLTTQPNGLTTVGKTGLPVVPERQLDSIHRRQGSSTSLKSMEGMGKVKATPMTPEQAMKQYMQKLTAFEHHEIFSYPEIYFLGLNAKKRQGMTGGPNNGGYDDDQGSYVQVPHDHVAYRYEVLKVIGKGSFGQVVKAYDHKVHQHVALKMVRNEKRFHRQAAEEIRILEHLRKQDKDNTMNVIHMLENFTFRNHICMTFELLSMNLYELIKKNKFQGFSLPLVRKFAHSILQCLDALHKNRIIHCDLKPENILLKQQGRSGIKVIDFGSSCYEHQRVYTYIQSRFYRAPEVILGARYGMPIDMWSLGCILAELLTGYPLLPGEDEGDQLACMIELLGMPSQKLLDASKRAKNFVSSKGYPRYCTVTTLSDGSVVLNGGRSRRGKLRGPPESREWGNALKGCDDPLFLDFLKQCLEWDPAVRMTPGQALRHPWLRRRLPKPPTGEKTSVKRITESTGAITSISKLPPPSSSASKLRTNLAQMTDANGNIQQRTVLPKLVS

[9] = biological target: Serine/threonine-protein kinase 32C (Homo sapiens) (UniProt Q86UX6); assay: Inhibition of human recombinant YANK3 at 500 nM in presence of ATP by radiometric assay relative to control
Chain of Serine/threonine-protein kinase 32C (Homo sapiens) (Q86UX6 whole entry): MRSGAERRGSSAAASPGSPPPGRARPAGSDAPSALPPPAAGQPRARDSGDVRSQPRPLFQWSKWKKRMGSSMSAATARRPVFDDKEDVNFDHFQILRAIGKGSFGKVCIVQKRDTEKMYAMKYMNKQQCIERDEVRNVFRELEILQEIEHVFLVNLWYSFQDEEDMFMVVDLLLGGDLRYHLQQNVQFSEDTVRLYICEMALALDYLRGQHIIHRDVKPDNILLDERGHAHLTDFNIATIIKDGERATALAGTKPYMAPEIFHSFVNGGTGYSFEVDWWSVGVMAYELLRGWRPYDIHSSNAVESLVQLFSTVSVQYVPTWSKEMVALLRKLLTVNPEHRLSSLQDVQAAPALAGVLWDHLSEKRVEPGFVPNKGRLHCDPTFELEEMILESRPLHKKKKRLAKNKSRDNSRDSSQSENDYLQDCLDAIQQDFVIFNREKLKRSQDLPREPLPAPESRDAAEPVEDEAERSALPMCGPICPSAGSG

[10] = biological target: DNA-PK/Ku70/Ku85 (Homo sapiens) (UniProt P78527+P12956+P13010); assay: Inhibition of human recombinant DNAPK at 500 nM in presence of ATP by radiometric assay relative to control; assay type: protein-complex assay
[11] = biological target: Serine/threonine-protein kinase 24 (Homo sapiens) (UniProt Q9Y6E0); assay: Inhibition of human recombinant MST3 at 500 nM related to control ULK1
Chain of Serine/threonine-protein kinase 24 (Homo sapiens) (Q9Y6E0 whole entry, looked up): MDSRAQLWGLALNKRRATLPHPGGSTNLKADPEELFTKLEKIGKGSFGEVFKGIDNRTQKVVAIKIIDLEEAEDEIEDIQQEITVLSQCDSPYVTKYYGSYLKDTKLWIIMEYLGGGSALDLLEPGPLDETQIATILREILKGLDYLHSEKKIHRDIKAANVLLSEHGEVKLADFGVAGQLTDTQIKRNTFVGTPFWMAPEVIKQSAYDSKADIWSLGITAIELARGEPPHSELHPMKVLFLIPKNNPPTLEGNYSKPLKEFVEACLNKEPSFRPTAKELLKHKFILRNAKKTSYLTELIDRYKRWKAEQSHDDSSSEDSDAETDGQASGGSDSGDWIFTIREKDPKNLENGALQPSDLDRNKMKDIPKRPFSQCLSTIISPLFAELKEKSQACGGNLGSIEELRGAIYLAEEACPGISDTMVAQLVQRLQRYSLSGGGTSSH

[12] = biological target: Serine/threonine-protein kinase SIK1 (Homo sapiens) (UniProt P57059); assay: Inhibition of human recombinant SIK at 500 nM in presence of ATP by radiometric assay relative to control
Chain of Serine/threonine-protein kinase SIK1 (Homo sapiens) (P57059 whole entry, canonical isoform): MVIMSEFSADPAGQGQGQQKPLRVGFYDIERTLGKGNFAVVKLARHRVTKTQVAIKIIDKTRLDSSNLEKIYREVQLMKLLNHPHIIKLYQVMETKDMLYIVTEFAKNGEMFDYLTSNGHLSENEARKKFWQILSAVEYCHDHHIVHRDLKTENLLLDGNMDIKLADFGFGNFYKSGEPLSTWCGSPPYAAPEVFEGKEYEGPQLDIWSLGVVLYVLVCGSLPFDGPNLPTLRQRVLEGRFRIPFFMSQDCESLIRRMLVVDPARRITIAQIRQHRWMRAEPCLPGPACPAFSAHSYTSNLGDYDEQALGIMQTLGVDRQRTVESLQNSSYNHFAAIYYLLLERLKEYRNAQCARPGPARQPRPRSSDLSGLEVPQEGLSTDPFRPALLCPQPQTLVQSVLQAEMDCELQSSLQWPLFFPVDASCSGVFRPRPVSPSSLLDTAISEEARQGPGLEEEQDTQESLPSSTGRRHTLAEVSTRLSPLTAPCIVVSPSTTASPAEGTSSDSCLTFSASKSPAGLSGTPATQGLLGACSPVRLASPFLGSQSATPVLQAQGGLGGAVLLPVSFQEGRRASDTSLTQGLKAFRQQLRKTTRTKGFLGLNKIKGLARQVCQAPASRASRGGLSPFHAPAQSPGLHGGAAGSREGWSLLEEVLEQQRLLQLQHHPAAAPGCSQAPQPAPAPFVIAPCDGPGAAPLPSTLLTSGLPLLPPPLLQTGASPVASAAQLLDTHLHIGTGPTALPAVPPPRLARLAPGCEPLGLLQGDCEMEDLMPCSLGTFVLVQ

[13] = biological target: Casein kinase I isoform gamma-2 (Homo sapiens) (UniProt P78368); assay: Inhibition of human recombinant CK1g2 at 500 nM related to control ULK1
Chain of Casein kinase I isoform gamma-2 (Homo sapiens) (P78368 whole entry, looked up, canonical isoform): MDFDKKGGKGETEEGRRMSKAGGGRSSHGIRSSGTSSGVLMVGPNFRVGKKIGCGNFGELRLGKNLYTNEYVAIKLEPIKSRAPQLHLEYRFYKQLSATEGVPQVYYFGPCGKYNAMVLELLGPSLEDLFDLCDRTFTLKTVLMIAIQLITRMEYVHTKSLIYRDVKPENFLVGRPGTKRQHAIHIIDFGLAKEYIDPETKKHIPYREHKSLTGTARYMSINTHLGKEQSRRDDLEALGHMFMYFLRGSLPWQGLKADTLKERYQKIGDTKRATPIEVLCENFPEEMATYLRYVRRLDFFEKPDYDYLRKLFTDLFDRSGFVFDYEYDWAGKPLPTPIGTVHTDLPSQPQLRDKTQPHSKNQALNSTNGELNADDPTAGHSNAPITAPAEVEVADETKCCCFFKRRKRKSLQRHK

O=C(N[C@@H](C1CC1)C(F)(F)F)c1cc(-c2cnn3cc(-c4ccc(F)cc4)cnc23)cs1
fold change (FC) [1]: 0.08 | inhibition [2]: 0% | fold change (FC) [3]: 0.53

CC(C)[C@H](NC(=O)c1cc(-c2cnn3cc(-c4ccc(OCCN5CCCCC5)cc4)cnc23)cs1)C(F)(F)F
inhibition [4]: 26% | fold change (FC) [5]: 0.64 | inhibition [6]: 0%

CNC(=O)c1ccccc1Oc1nc(Nc2cc(OC)c(OC)c(OC)c2)ncc1Br
fold change (FC) [7]: 0 | inhibition [8]: 0% | inhibition [9]: 0% | inhibition [10]: 12% | fold change (FC) [11]: 0.78 | inhibition [12]: 20% | fold change (FC) [13]: 0
